B1: tRNA (parent)
chain: GUUCCGUUGGCGUAAUGGUAACGCGUCUCCCUCCUAAGGAGAAGACUGCGGGUUCGAGUCCCGUACGGAACG

Variants at the floor of the assay were thinned out. Some results are limits rather than exact numbers.

Variants of B1 are the subject of this data set. Briefly: yeast fitness relative to wild type (ratio to wild type); higher = fitter; tRNA-Arg(CCU), competitive growth, 37 C, YPD. The method, boiled down:
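For this measurement, the tRNA-Arg(CCU) gene was varied by chemical synthesis at a 3% per-site mutation rate across 69 sites, and each variant was placed at the native genomic locus in Saccharomyces cerevisiae. The pooled strains went through a 24-hour competition in YPD at 37°C in six parallel replicates, with amplicons from start and end populations read by 100-nucleotide paired-end sequencing. Darwinian fitness relative to wild type followed from the change in each genotype's frequency. Genotypes needed ≥ 100 starting reads, and estimates < 0.5 were set to 0.5.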
With GUUUCGUUGGCGUAAUGGUAACGCGUCUCCCUCCUAAGGAGAAGACUGCGGGUUCGUGUCCCGUACGGAACG [C4U A57U], the yeast fitness turned out to be 0.635. On to GUUCUGUUGGCGUAAUGGUAACGCGUCUCCCCCCCAAGGAGAAGACUGGGGGUUCGAGUCCCGUACGGAACG [C5U U32C U35C C49G], for which the yeast fitness was no more than 0.5. Consider GAUCCGUUGGCGUAAUGGUAACGCGUCUCCCUCCUACGGACAAGACUGCGGGUUCGAGUCCCGUAAGGAACG [U2A A37C G41C C66A], for which the yeast fitness was no more than 0.5. The value for GUUCCGUUGGCGUAAUGGUAACGCGUCUCCCUUCUAAGGAGAAGACUGCGGGUUCGAGUCCCGUAUGGAACG [C33U C66U] was 0.651; that for GUUCCGUUGGCGUAAUGGUAACGCGUCUGUCUCCUCAGGGGAAGACUGCGGGUUCGAGUCCCGUACGGAACG [C29G C30U A36C A40G] was no more than 0.5. In the case of GAUCUGUGGGCGUAAUGGUGACGCGUCUCCCUCAUAAGGAGAAGACUGCGGGUUCGAGUCCCGUACGGAACG [U2A C5U U8G A20G C34A], the yeast fitness is no more than 0.5. As to GUUCCGUUGGCGUAAUGGUAACGCGUCUCCCUCCUAAGGAGAAGACUACGGGUUCGAGUGCCGUUCGGAACG [G48A C60G A65U], the yeast fitness is no more than 0.5. Then GUUCCGUUGGCGUAAUGGUAUCCCGUCUCCCUCCUAAGGAGAAGACUGCGGGUUCGAGUCCAGUACGGAACG [A21U G23C C62A], with no more than 0.5. Turning to GUUCCGUUGGCGCAAUGGUAACGCGGCUCCCUCCCAAGGAGAAGACUGCGGGUUCGAGUCCCAUACGGAGCG [U13C U26G U35C G63A A70G], the yeast fitness is no more than 0.5. Turning to GUUCCGUUGGCAUCAUGGUAACGCGUCUCCCUCGUAAGGAGAAGACUGCGGGUUCGAGUCCCGUACGGAACG [G12A A14C C34G], the yeast fitness was no more than 0.5. For the variant GUCCCGUUGGCGUAAUGGUAACGCGUCUCCCUCCUAAGGAGAAGAAUGCGGGUUCGAGUCCCGUACGGAACG [U3C C46A], the yeast fitness came out at 0.912. The value for GUUCCGUUGGCGGAAUGGUAACGCGUCUCCCUCCUAAGGAGCAGACAGCGGGUUCGAGUCCCGUACCGAACG [U13G A42C U47A G67C] was no more than 0.5. Consider GUUAAGUUGGGGUAUUGGCAUCGCGUCUCCCUCCUAAGGAGAAGACUGCGGGUUCGAGUCCCGUACGGAACG [C4A C5A C11G A15U U19C A21U], for which the yeast fitness was no more than 0.5. The value for GUUCCGUUGGCGUAAUGGUAACGCGUCGCCCUCCUAAGGAGAAGACUGCGGGUUCGAGUCCCGUACGGAUCG [U28G A70U] was 0.842; that for GUUCCGUUGACGUAAUGGUAACGGGUCUCCCUCCUAAGGAGAAGACUGCGGGUUCAAGUCCCGUACGGAACG [G10A C24G G56A] was no more than 0.5; that for GUUCCGUUGGUGGAAUGGAAAGGCAUCUCCCUCCUAAGGAGAAGACUACGGGUUCGAGUCCCGUACGGUACG [C11U U13G U19A C22G G25A G48A A69U] was no more than 0.5. For GUUCCGUUGGAGUAAUGGGAACGCGUCUCCCUCCUGAGGAGAAGACUGAGGGUUCGAGUCCCGUACGCAACG [C11A U19G A36G C49A G68C], the yeast fitness is no more than 0.5. The value for GUUCCGUUGCCGUAAUGGUAACGCGUCUCCCUCCUAAGGAGAAGAUUGCGGGUUCGAGUCCUGUACGGAACG [G10C C46U C62U] was no more than 0.5; that for GUUCCGUUGGCGUAAUGGUCACGCGUCUCCCUCCUAAGGAGAAGACUCCGGGUUCGAGUCCCGUACGGACCG [A20C G48C A70C] was 0.649. In the case of GUUCCGUUGGCGUAAUGGUAUCGCGUCUACCUCCUAAGGAGAAGACUGCGGGUUCGAGUCCCGUACGGAACG [A21U C29A], the yeast fitness came out at 0.751. The value for GUUCCGUUGGCGUAAGGGUAACGUGUCUCCCUCCUAAGGAGAAGACUGGGGGUUGGAGUCCCGUACGGAACG [U16G C24U C49G C55G] was no more than 0.5. Consider GUUCCGUUGGCGUAACGGUAACGCGUCUCCCACCUAAGGAGAAGACUGCGGGUUCGAGUCCCGUACGGAACG [U16C U32A], for which the yeast fitness was found to be 0.682. The value for GUUAAGUUGGCGUAAUGGUUACGCGUCUCCCUCCUAAGGAGAAGACUGCGGGUUCGAGUCCCGUACGGAACG [C4A C5A A20U] was 0.605; that for GUUCCGUUGGCGUAAUGGUAACGCGUCUCUCUCCUAAGGAGACGACUGCGGAUUCGAGUCCCGUACGGAACG [C30U A43C G52A] was 0.516; that for GUUCCGUUGGCCUAAUGGUAACGCGUCUCCCUCCUAAGGAGAUGACUGCGGGUUCGAGUCCCGUACGGACCG [G12C A43U A70C] was 0.521. In the case of GAUACGUUGGCAUAAUGGUAACGCGUCUCCCUUCUAAGAAGAAGACUGCGGGUUCGAGUCCCGAACGGACCG [U2A C4A G12A C33U G39A U64A A70C], the yeast fitness was no more than 0.5. For the variant GUUCCGUUGGCGUAAUGAUACCGCGUCUCCCUGCUAUGGAGAAGACUGCGGGUUCGAGUCCCGGACGGAACG [G18A A21C C33G A37U U64G], the yeast fitness is no more than 0.5.

Consider GUUCCGUUGACGUAAUGGAAACGCGUCUCCCUCCUAAGGAGAACACUGCGGGUUCGAGUCCCGUACGGAACG [G10A U19A G44C], for which the yeast fitness worked out at 0.54. Regarding GUUCCGUUGGCAUAAUGGUAGCGCGUCUCCCUCCUAAGGAGAAGAAUGCGGGUUCGAGUCCCGUACGGAACG [G12A A21G C46A], the yeast fitness was found to be 0.936. Then GUGCCGUUGGCGUAAUGGUAACGCGUCUCCCUCCUAAGGAGAGGACUGCGGGUUCAAGUCCCGUACGGAACG [U3G A43G G56A], with 0.601; and GUUCCGCAGGCGUAAUGGUAACGCGUUUCCCUCCUAAGGAGAAGACUGCGGGUUCGAGUCCCGUACGGAACG [U7C U8A C27U], with no more than 0.5. GUUCCGUUGGCGUAAUGGUAACGCGUCUCCCUCCUAAGGAGAAGAAUGCGGGUUCGAGUCCUGUACGGUACG [C46A C62U A69U]: the yeast fitness came to 0.735. For GUUCCGUUGGGGUAAUGGUAACGCGUCUCCCUCCAAAGGAGAAGACUGCGGGUUCGAGUCCCGUAUGGAACG [C11G U35A C66U], the yeast fitness turned out to be 0.51.

For GUUCCGUUGGCGUAAUGGUAACGCGUCUCCCUCCUAAGGAGAAGGCUGCGGGUUCGAGCCCCGUACGGAACG [A45G U59C], the yeast fitness is 1.03. Turning to GUUCCGUUGGCGUAAUGGUAACGCGUCUCCCUCCUAAGGAGGAGACUGGGGGUUCGAGUCGCGUACGGAACG [A42G C49G C61G], the yeast fitness is no more than 0.5. Then GUUCCGUCGGCGUAAUGGUAACGCGUCUCCCUCCUAAGGUGAAGACUGCGGGUUCGAGUCCCGUACGGUACG [U8C A40U A69U], with 0.75; and GUCCCGUUGGCGUAAUGGUAACGCGUCUCCCUCCUAAGGAGAAGACUGCGGGUUCGAGUCUCGUACAGAACG [U3C C61U G67A], with 0.567.
